Compounds with a hit are over-represented: about 3% of the library has one in this group of screens.
5HT1a antag: antagonists of human 5-HT1a serotonin receptor. inhibition, % at 10 µM. P08908. CHO 5-HT1a Ga15 NFAT-bla reporter, antagonist mode. 62,000 tested, 0.68% active;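 active = inhibition above the mean of all tested compounds plus 3 SD, cut at about 43% in these data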;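 note: receptor stimulated by 5-CT agonist at 100 nM near EC80; beta-lactamase reporter measured by ratiometric fluorescence of a cleavable substrate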
5HT1a ag: agonists of human 5-HT1a serotonin receptor. CHO 5-HT1a Ga15 NFAT-bla reporter, FRET ratio; 0% basal, 100% maximal reference agonist. AID 567. 65,000 tested, 0.56% active. P08908. activation, % at 10 µM;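 active = activation above the screen-wide mean activation plus 3 SD, cut at about 19% in these data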
S1P3 ag: agonists of human S1P3 receptor | 60,000 tested, 0.1% active | activation, % at 4.5 µM | S1P3 NFAT-BLA reporter cells, agonism, FRET ratio; relative to 1 µM S1P, basal subtracted | Q99500;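 active = activation above the screen-wide mean plus 3 SD, cut at about 4.5% in these data, passing the limit was not always enough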
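Assay system: stable CHO line with human S1P3, Gα16, NFAT-BLA reporter; Detection: FRET β-lactamase substrate fluorescence, excitation 405 nm, 460/535 nm emission ratio, background-subtracted; Read-out: percent activation versus median 1 µM S1P response, basal-subtracted, per plate; Incubation: cells plated overnight, compound 4 h 37 °C, substrate 2 h RT.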
5HT1E antag: blocks the human 5-HT1E serotonin receptor. P28566. CHO 5-HT1E Ga15 NFAT-bla reporter, FRET, antagonist. inhibition, % at 6 µM. 65,000 tested, 0.99% active;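 active = inhibition above a set limit, the mean inhibition across every tested compound plus 3 SD, cut at about 29% in these data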;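 note: signal is the 460 over 535 nm emission ratio of beta-lactamase substrate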
S1P1 ag pot: S1P1 (human) agonism or agonism potentiation. activation, % at 9.5 µM. 56,000 tested, 0.57% active. S1P1 CRE-bla cells, forskolin, beta-lactamase FRET, potentiator mode; S1P1 agonist co-added at EC20, 2 nM; 100% = saturating reference agonist, 0% = basal. P21453;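 active = activation above a cutoff set at the mean activation of all tested compounds plus 3 SD, cut at about 54% in these data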;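 note: forskolin at 4 µM as EC80 and the EC20 agonist is SEW2871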
5HT1E ag: agonists of human 5-HT1E serotonin receptor; activation, % at 6 µM; P28566; CHO 5-HT1E Ga15 NFAT-bla reporter, FRET; 0% DMSO wells, 100% control agonist wells; AID 574; 65,000 tested, 0.69% active;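 active = activation above a set limit, the screen-wide mean activation plus 3 SD, cut at about 8.5% in these data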
Of the large screens only hits and unclear results are named; the others gave an inactive call.

N#CC(c1nc2ccccc2nc1N1CCCCC1)S(=O)(=O)c1ccc(Cl)cc1 (configuration not stated)	5HT1E ag 12
Cn1c(=O)[nH]c(=O)c2[nH]c(N(Cc3ccccc3)Cc3ccccc3)nc21	5HT1E antag 29
CCOC(=O)Nc1ccc2c(c1)N(C(=O)CCN1CCOCC1)c1ccccc1S2	none
Cc1cccc2cc3c(NC(=O)c4ccccn4)nn(C)c3nc12	S1P3 ag 5.3
Cc1ccc(S(=O)(=O)N2c3ccc(S(N)(=O)=O)cc3CC2C)cc1 (configuration not stated)	5HT1a ag 86 (no result: S1P1 ag pot)
COc1ccc(NS(=O)(=O)c2ccc3c(c2)Cc2ccccc2-3)cn1	none (no result: S1P1 ag pot)
O=C1C2C3C=CC(CO)(O3)C2C(=O)N1c1ccccc1-c1ccccc1 (configuration not stated)	5HT1a antag 104, 5HT1E antag 103, S1P1 ag pot 154
CC(CCc1ccccc1)NCc1ccncc1 (configuration not stated)	none
Cc1ccc(S(=O)(=O)N(C)Cc2ccc(-c3nnco3)cc2)cc1	none
CC(C)Cc1[nH]c(=O)c(C#N)c2c1CCCC2	none (no result: 5HT1a antag)
COc1ccc(CCNC(=O)C2CCN(Cc3nc(-c4cccc(Cl)c4)oc3C)CC2)cc1OC	none
COc1cccc(C2=Nn3c(nnc3-c3ccccc3O)SC2)c1	none
CCOc1ccccc1CN(CCc1ccc2c(c1)OCO2)Cc1ccccn1	5HT1a antag 48
O=C(NC1CCCc2ccccc21)C1CCN(C(=O)c2sccc2-n2cccc2)CC1 (configuration not stated)	none
O=C(Oc1ccccc1)c1ccc(-n2cnnn2)cc1	none
c1ccc(COc2ccc(Nc3ncnc4nc[nH]c34)cc2)cc1	none
N#Cc1c(-c2ccco2)cc(C2CC2)nc1N	none (no result: 5HT1a antag)
CCOc1ccccc1NC(=O)CSc1nccn1-c1ccccc1	none
CCCc1ccc(OCc2nc(-c3ccc(NC(=O)c4ccco4)cc3)no2)cc1	S1P1 ag pot 94.4
CS(=O)(=O)c1ncc(Cl)c(C(=O)Nc2ccc(N3CCOCC3)cc2)n1	5HT1a antag 80.7, 5HT1E antag 82.2
